# Reference: ChEMBL document CHEMBL5674883, “The Heterochromatin Landscape in Migrating Cells and the Importance of H3K27me3 for Associated Transcriptome Alterations” (Cells, 2018)
# Tests used:
# Format in all cases: cell-based
# [1] = target: Histone-lysine N-methyltransferase EZH2 (Mus musculus) (UniProt Q61188); assay: Inhibition of EZH2 in mouse B16-F1 migrating cells assessed as fold change in H3K27me3-dependent regulated Ccno-mRNA expression at 3 uM measured by ChIP-seq analysis relative to control cells
# Chain of Histone-lysine N-methyltransferase EZH2 (Mus musculus) (Q61188 whole entry): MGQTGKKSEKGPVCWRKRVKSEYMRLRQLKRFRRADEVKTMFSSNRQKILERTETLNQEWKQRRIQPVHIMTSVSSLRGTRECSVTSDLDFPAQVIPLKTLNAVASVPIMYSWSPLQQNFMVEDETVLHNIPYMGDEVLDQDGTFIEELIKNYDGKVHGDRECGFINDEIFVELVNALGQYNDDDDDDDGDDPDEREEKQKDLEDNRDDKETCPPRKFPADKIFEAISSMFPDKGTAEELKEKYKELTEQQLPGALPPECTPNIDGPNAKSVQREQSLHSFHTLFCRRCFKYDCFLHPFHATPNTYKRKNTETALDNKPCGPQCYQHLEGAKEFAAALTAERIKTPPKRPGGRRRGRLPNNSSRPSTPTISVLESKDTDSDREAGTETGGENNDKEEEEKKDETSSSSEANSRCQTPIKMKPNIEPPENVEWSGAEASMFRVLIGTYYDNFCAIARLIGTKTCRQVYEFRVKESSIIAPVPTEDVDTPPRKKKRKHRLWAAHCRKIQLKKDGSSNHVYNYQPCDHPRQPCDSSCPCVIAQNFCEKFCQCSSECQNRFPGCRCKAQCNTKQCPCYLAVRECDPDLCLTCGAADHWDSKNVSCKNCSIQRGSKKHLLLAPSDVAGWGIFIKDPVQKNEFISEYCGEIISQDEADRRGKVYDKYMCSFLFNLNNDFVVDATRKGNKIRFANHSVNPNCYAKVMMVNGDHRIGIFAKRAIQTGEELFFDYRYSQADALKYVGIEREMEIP
# How it was run: (§1)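 Confluent B16-F1 cells on fibronectin-coated plates were scratched at multiple sites, washed once with DMEM and left to migrate 3 h in growth medium (37 °C, 7% CO2); unscratched cells served as control. GSK343 (3 µM) was added 3 h before lysis. Poly A mRNA was sequenced (RNA-seq), with 5 replicates for untreated and 3 for treated cells. Differential expression was called by linear model with batch correction, at FDR <0.05 and fold change ≥1.3.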
# [2] = target: Histone-lysine N-methyltransferase EZH2 (Mus musculus) (UniProt Q61188); assay: Inhibition of EZH2 in mouse B16-F1 migrating cells assessed as fold change in H3K27me3-independent regulated Tmem179-mRNA expression at 3 uM measured by […] analysis relative to control cells; how it was run: as §1
# [3] = target: Histone-lysine N-methyltransferase EZH2 (Mus musculus) (UniProt Q61188); assay: Inhibition of EZH2 in mouse B16-F1 migrating cells assessed as fold change in H3K27me3-independent regulated Bnip3-mRNA expression at 3 uM measured by […] analysis relative to control cells; how it was run: as §1
# [4] = target: Histone-lysine N-methyltransferase EZH2 (Mus musculus) (UniProt Q61188); assay: Inhibition of EZH2 in mouse B16-F1 migrating cells assessed as fold change in H3K27me3-buffered regulated Ern1-mRNA expression at 3 uM measured by ChIP-seq analysis relative to control cells
# How it was run: (§2)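 Confluent B16-F1 cells on fibronectin-coated plates, cultured at 37 °C and 7% CO2, were scratched at multiple sites to induce migration. They were then held 3 h in growth medium containing 3 µM GSK343, with the inhibitor added 3 h before lysis. Unscratched cells served as controls. Poly A mRNA was analysed by RNA-seq (n=3 GSK343, n=5 controls). Linear models removed batch effects, and buffered genes were those altered only under GSK343 (FDR <0.05, fold change >1.3).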
# [5] = target: Histone-lysine N-methyltransferase EZH2 (Mus musculus) (UniProt Q61188); assay: Inhibition of EZH2 in mouse B16-F1 migrating cells assessed as fold change in H3K27me3-buffered regulated Aldoa-mRNA expression at 3 uM measured by […] analysis relative to control cells; how it was run: as §2
# [6] = target: Histone-lysine N-methyltransferase EZH2 (Mus musculus) (UniProt Q61188); assay: Inhibition of EZH2 in mouse B16-F1 migrating cells assessed as fold change in H3K27me3-buffered regulated Ttc14-mRNA expression at 3 uM measured by ChIP-seq analysis relative to control cells; how it was run: as §1
# [7] = target: Histone-lysine N-methyltransferase EZH2 (Mus musculus) (UniProt Q61188); assay: Inhibition of EZH2 in mouse B16-F1 migrating cells assessed as fold change in H3K27me3-buffered regulated Arid4a-mRNA expression at 3 uM measured by ChIP-seq analysis relative to control cells; how it was run: as §2
# [8] = target: Histone-lysine N-methyltransferase EZH2 (Mus musculus) (UniProt Q61188); assay: Inhibition of EZH2 in mouse B16-F1 migrating cells assessed as fold change in H3K27me3-buffered regulated Tet2-mRNA expression at 3 uM measured by ChIP-seq analysis relative to control cells; how it was run: as §1
# [9] = target: Histone-lysine N-methyltransferase EZH2 (Mus musculus) (UniProt Q61188); assay: Inhibition of EZH2 in mouse B16-F1 migrating cells assessed as fold change in H3K27me3-buffered regulated 1810032O08Rik-mRNA expression at 3 uM measured by […] analysis relative to control cells; how it was run: as §2
# [10] = target: T1, RNA polymerase II (Mus musculus) (UniProt P08775+Q8CFI7+P97760+A0A3Q4L2S8+Q80UW8+P61219+P62488+Q923G2+P60898+O08740+Q63871+P62876); assay: Inhibition of RNA polymerase II in mouse B16-F1 migrating cells assessed as fold change in Fkbp8-RNA stability at 0.1 mM measured by ChIP-seq analysis relative to control cells
# [11] = target: T1, RNA polymerase II (Mus musculus); assay: Inhibition of RNA polymerase II in mouse B16-F1 migrating cells assessed as fold change in Trpv2-RNA stability at 0.1 mM measured by […] analysis relative to control cells
# [12] = target: T1, RNA polymerase II (Mus musculus); assay: Inhibition of RNA polymerase II in mouse B16-F1 migrating cells assessed as fold change in Bcap29-RNA stability at 0.1 mM measured by […] analysis relative to control cells
# [13] = target: T1, RNA polymerase II (Mus musculus); assay: Inhibition of RNA polymerase II in mouse B16-F1 migrating cells assessed as fold change in Bpnt1-RNA stability at 0.1 mM measured by […] analysis relative to control cells
# [14] = target: T1, RNA polymerase II (Mus musculus); assay: Inhibition of RNA polymerase II in mouse B16-F1 migrating cells assessed as fold change in Socs5-RNA stability at 0.1 mM measured by […] analysis relative to control cells
# [15] = target: T1, RNA polymerase II (Mus musculus); assay: Inhibition of RNA polymerase II in mouse B16-F1 migrating cells assessed as fold change in Dido1-RNA stability at 0.1 mM measured by […] analysis relative to control cells
# How it was run: (§3)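 Mouse B16-F1 melanoma cells grown to confluence on fibronectin in DMEM/10% FCS at 37 °C, 7% CO2. Migration induced by multiple scratches and 3 h incubation; unscratched controls. DRB 0.1 mM added 3 h before lysis. RNA from poly A-selected mRNA was sequenced (RNA-seq, three replicates per DRB group). Fold change computed for DRB-treated migrating vs DRB-treated control cells; cutoffs fold change >1.3, FDR <0.05.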
# [16] = target: T1, RNA polymerase II (Mus musculus); assay: Inhibition of RNA polymerase II in mouse B16-F1 migrating cells assessed as fold change in Orc4-RNA stability at 0.1 mM measured by […] analysis relative to control cells
# [17] = target: T1, RNA polymerase II (Mus musculus); assay: Inhibition of RNA polymerase II in mouse B16-F1 migrating cells assessed as fold change in Adam17-RNA stability at 0.1 mM measured by […] analysis relative to control cells
# [18] = target: T1, RNA polymerase II (Mus musculus); assay: Inhibition of RNA polymerase II in mouse B16-F1 migrating cells assessed as fold change in Otud6b-RNA stability at 0.1 mM measured by […] analysis relative to control cells
# [19] = target: T1, RNA polymerase II (Mus musculus); assay: Inhibition of RNA polymerase II in mouse B16-F1 migrating cells assessed as fold change in Trappc8-RNA stability at 0.1 mM measured by […] analysis relative to control cells
# [20] = target: T1, RNA polymerase II (Mus musculus); assay: Inhibition of RNA polymerase II in mouse B16-F1 migrating cells assessed as fold change in Phf20l1-RNA stability at 0.1 mM measured by […] analysis relative to control cells
# [21] = target: T1, RNA polymerase II (Mus musculus); assay: Inhibition of RNA polymerase II in mouse B16-F1 migrating cells assessed as fold change in Nek7-RNA stability at 0.1 mM measured by ChIP-seq analysis relative to control cells
# [22] = target: T1, RNA polymerase II (Mus musculus); assay: Inhibition of RNA polymerase II in mouse B16-F1 migrating cells assessed as fold change in Ifit2-RNA stability at 0.1 mM measured by […] analysis relative to control cells; how it was run: as §3
# [23] = target: T1, RNA polymerase II (Mus musculus); assay: Inhibition of RNA polymerase II in mouse B16-F1 migrating cells assessed as fold change in Mex3c-RNA stability at 0.1 mM measured by ChIP-seq analysis relative to control cells
# [24] = target: T1, RNA polymerase II (Mus musculus); assay: Inhibition of RNA polymerase II in mouse B16-F1 migrating cells assessed as fold change in Mastl-RNA stability at 0.1 mM measured by ChIP-seq analysis relative to control cells
structure (smiles),measurement,setting,value
CCCc1cc(C)[nH]c(=O)c1CNC(=O)c1cc(-c2ccnc(N3CCN(C)CC3)c2)cc2c1cnn2C(C)C,log2FC,[1],1.02
same,log2FC,[2],1.1
same,log2FC,[3],0.68
same,log2FC,[4],0.72
same,log2FC,[5],0.42
same,log2FC,[6],-0.44
same,log2FC,[7],-0.47
same,log2FC,[8],-0.48
same,log2FC,[9],-1.08
OC[C@H]1O[C@@H](n2cnc3cc(Cl)c(Cl)cc32)[C@H](O)[C@@H]1O,log2FC,[10],0.41
same,log2FC,[11],0.41
same,log2FC,[12],-0.48
same,log2FC,[13],-0.48
same,log2FC,[14],-0.48
same,log2FC,[15],-0.53
same,log2FC,[16],-0.54
same,log2FC,[17],-0.56
same,log2FC,[18],-0.6
same,log2FC,[19],-0.62
same,log2FC,[20],-0.65
same,log2FC,[21],-0.66
same,log2FC,[22],-0.69
same,log2FC,[23],-0.71
same,log2FC,[24],-0.74
